This note sets out measurements from ChEMBL document CHEMBL2158002, “Small-molecular inhibitors of Ca²⁺-induced mitochondrial permeability transition (MPT) derived from muscle relaxant dantrolene” (2012).

For orientation: inhibition means the share of the control response that was lost under treatment. Lower therefore signals a response near the control.

One assay deals with HL-60. Kind of assay: Inhibition of Ca2+-induced mitochondrial permeability transition in human HL60 cells at 25 uM after 40 mins relative to control. Format: functional. The settings on record: HL-60, 40 min. Put shortly:
(§1)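 Mitochondria were isolated from human leukaemia HL-60 cells, which were grown in RPMI1640 with 5% heat-inactivated FBS and penicillin/streptomycin at 37 °C under 5% CO2. Swelling was then triggered with 250 µM CaCl2 (final) and followed as the change in OD540 at 30 °C. Inhibition % at 40 min was scaled between no-CaCl2 (100%) and CaCl2-only (0%) controls.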
Compound `CN1C(=O)CN(NC(=O)c2ccc(-c3cc(Cl)cc(Cl)c3)o2)C1=O` came in with an inhibition at 25 µM of 8.5%.
Same read-out and setting: the same measure for `Nc1cccc(CN2C(=O)CN(NC(=O)c3ccc(-c4cc(Cl)cc(Cl)c4)o3)C2=O)c1`: 35%.
The same measure, in the same setting: next, `Nc1cccc(CN2C(=O)CN(/N=C/c3ccc(-c4cc(Cl)cc(Cl)c4)o3)C2=O)c1`: 14%; `Nc1cccc(CN2C(=O)CN(NC(=O)c3ccc(-c4cccc(C(F)(F)F)c4)o3)C2=O)c1`: 6.5%; `CN1C(=O)CN(/N=C/c2ccc(-c3cccc(Cl)c3)o2)C1=O`: 6%.
The same measure, in the same setting: the same measure for `CN1C(=O)CN(NC(=O)c2ccc(-c3cccc(Cl)c3)o2)C1=O`: 2%; for `CN1C(=O)CN(/N=C/c2ccc(-c3cc(Cl)cc(Cl)c3)o2)C1=O`: 23%.
With `Nc1cccc(CN2C(=O)CN(NC(=O)c3ccc(-c4cccc(Cl)c4)o3)C2=O)c1`, 25 µM produced 16% inhibition.
Still for that read-out and setting: the same measure for `O=C1CN(/N=C/c2ccc(-c3ccc([N+](=O)[O-])cc3)o2)C(=O)N1` [DANTROLENE SODIUM]: 13%.
The same measure, in the same setting: next, `Nc1cccc(CN2C(=O)CN(/N=C/c3ccc(-c4cccc(Cl)c4)o3)C2=O)c1`: 14%.

The next assay concerns HL-60. As to the kind of experiment: Inhibition of Ca2+-induced mitochondrial permeability transition in human HL60 cells at 50 uM after 40 mins relative to control. Format: functional. The settings on record: HL-60, 40 min. Put shortly: as §1
Consider `Nc1cccc(CN2C(=O)CN(NC(=O)c3ccc(-c4ccc(Cl)cc4)o3)C2=O)c1`, for which the inhibition at 50 µM is 20%.
Still for that read-out and setting: next, `Nc1cccc(CN2C(=O)CN(NC(=O)c3ccc(-c4cccc(Br)c4)o3)C2=O)c1`: 11%; `Nc1cccc(CN2C(=O)CN(NC(=O)c3ccc(-c4cc(Cl)cc(Cl)c4)o3)C2=O)c1`: 48%; `O=C(NN1CC(=O)N(Cc2cccnc2)C1=O)c1ccc(-c2cc(Cl)cc(Cl)c2)o1`: 71%.
On to `O=C(NN1CC(=O)N(Cc2ccncc2)C1=O)c1ccc(-c2cc(Cl)cc(Cl)c2)o1`, for which the inhibition at 50 µM was found to be 8.7%.
Still for that read-out and setting: next, `Nc1ccc(CN2C(=O)CN(NC(=O)c3ccc(-c4cc(Cl)cc(Cl)c4)o3)C2=O)cc1`: 46%; `Nc1cccc(CN2C(=O)CN(NC(=O)c3ccc(-c4ccccc4)o3)C2=O)c1`: 19%.
